Experimental data published in ChEMBL document CHEMBL4808210, “Mapping Chromone-3-Phenylcarboxamide Pharmacophore: Quid Est Veritas?” (J Med Chem, 2021).
pIC50: −log10 of the molar value. Each block holds one compound with its values, some of them ahead of it. Activity calls are given as the source filed them. The rule behind the calls is not given here.

What was measured:
[1] = Solubility of the compound in phosphate buffer at > 10 uM; type: physicochemical
MAO-A = target: T1, MAO-A (Homo sapiens, UniProt P21397); assay: (§1) Inhibition of recombinant human MAO-A expressed in baculovirus infected BTI-TN- 5B1-4 insect cells at 10 uM using kynuramine as substrate preincubated for 10 mins in presence of substrate followed by enzyme addition and measured every minute for 30 mins by spectrophotometry analysis relative to control; settings: probe kynuramine, time 40 min
T1 sequence (P21397 whole entry): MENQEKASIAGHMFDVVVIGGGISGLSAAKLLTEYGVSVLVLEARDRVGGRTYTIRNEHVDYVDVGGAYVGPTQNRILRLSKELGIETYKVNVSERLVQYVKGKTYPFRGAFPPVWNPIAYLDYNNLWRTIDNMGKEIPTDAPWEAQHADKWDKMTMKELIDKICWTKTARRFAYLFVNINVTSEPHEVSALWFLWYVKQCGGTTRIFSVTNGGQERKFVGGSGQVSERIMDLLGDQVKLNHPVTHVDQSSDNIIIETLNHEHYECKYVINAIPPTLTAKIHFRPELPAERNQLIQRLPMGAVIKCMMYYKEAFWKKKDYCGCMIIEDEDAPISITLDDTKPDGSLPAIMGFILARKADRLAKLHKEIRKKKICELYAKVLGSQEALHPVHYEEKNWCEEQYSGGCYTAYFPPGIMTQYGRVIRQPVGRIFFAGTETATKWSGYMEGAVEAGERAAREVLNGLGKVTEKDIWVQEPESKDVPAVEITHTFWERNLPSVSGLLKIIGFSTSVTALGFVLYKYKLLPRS
Method in brief: (§2)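 Recombinant hMAO-A and hMAO-B were assayed with kynuramine as substrate. Percent inhibition was taken at 10 μM, the highest concentration tested. Where the hMAO-A IC₅₀ was not reached, it was taken as 10 μM.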

[2] = target: T2, Amine oxidase [flavin-containing] B (Homo sapiens, UniProt P27338); assay: Time dependent inhibition of recombinant human MAO-B expressed in baculovirus infected BTI-TN- 5B1-4 insect cells assessed as increase in enzyme activity at IC80 measured after 120 mins; settings: bti-tn-5b1-4, 2 h
T2 sequence (P27338 whole entry): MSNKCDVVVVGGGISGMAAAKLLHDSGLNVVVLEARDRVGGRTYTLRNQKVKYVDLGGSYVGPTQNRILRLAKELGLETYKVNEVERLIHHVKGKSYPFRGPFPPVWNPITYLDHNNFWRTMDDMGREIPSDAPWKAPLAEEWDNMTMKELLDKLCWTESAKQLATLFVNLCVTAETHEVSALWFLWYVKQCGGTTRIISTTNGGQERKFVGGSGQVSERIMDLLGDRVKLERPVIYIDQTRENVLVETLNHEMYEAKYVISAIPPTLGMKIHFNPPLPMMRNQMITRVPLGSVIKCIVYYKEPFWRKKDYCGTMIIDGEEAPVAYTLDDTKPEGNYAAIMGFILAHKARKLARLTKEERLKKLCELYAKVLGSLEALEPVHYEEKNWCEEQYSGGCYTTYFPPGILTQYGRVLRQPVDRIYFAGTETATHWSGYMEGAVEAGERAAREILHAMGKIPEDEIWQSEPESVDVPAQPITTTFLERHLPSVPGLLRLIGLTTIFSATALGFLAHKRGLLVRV

[3] = target: T2, Amine oxidase [flavin-containing] B; assay: Inhibition of recombinant human MAO-B expressed in baculovirus infected BTI-TN- 5B1-4 insect cells using kynuramine as substrate preincubated for 10 mins in presence of substrate followed by enzyme addition and measured every minute for 30 mins by spectrophotometry analysis; type: cell-based
Homo sapiens = species: Homo sapiens; assay: Selectivity index, ratio of IC50 for recombinant human MAO-A expressed in baculovirus infected BTI-TN- 5B1-4 insect cells to IC50 for recombinant human MAO-B expressed in baculovirus infected BTI-TN- 5B1-4 insect cells using kynuramine as substrate preincubated for 10 mins in presence of substrate followed by enzyme addition and measured every minute for 30 mins by spectrophotometry analysis; method in brief: as §2
SH-SY5Y [4] = assay: Cytotoxicity against human SH-SY5Y cells assessed as reduction in cell viability at 10 uM measured after 24 hrs by MTT assay relative to control; type: cell-based
Method in brief: (§3)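 Caco-2 cells, and SH-SY5Y cells first differentiated toward a dopaminergic-like phenotype, were treated for 24 h with compounds at 1 and 10 μM. Metabolic activity was read as MTT reduction to formazan, relative to untreated cells. Mean ± SEM of at least three independent experiments, each in triplicate.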

SH-SY5Y [5] = assay: Cytotoxicity against human SH-SY5Y cells assessed as reduction in cell viability at 1 uM measured after 24 hrs by MTT assay relative to control; type: cell-based; method in brief: as §3
SH-SY5Y [6] = assay: Cytotoxicity against human SH-SY5Y cells assessed as effect on NR uptake at 1 to 10 uM measured after 24 hrs by neutral red uptake assay; type: cell-based; settings: dose 1-10 µM
Method in brief: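 Differentiated SH-SY5Y cells were exposed to compounds at 1 and 10 μM for 24 h. Lysosomal activity was read as neutral red dye uptake and compared with untreated cells. Mean ± SEM of at least three independent experiments run in triplicate.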

Caco-2 [7] = assay: Cytotoxicity against human Caco-2 cells assessed as reduction in cell viability at 10 uM measured after 24 hrs by MTT assay relative to control; type: cell-based; settings: caco-2, 24 h; method in brief: as §3
[8] = target: T2, Amine oxidase [flavin-containing] B; assay: as §1, with “MAO-B” for “MAO-A”; settings: BTI-TN-5B1-4, human, 0.5 h, time 40 min; method in brief: as §2
[9] = target: T3, Amine oxidase [flavin-containing] A (Homo sapiens, UniProt P21397); assay: Inhibition of recombinant human MAO-A expressed in baculovirus infected BTI-TN- 5B1-4 insect cells using kynuramine as substrate preincubated for 10 mins in presence of substrate followed by enzyme addition and measured every minute for 30 mins by spectrophotometry analysis; method in brief: as §2
T3 sequence (P21397 whole entry): T1 sequence (P21397 whole entry)

Caco-2 [10] = assay: Cytotoxicity against human Caco-2 cells assessed as effect on cell viability at 1 to 10 uM measured after 24 hrs by MTT assay; type: cell-based; settings: caco-2, 24 h, dose 1-10 µM; method in brief: as §3
HUVEC [11] = assay: Cytotoxicity against HUVEC cells at 10 uM incubated for 24 to 48 hrs by Celltiter-Glo assay relative to control; type: cell-based; settings: human, time 24-48 hrs
Method in brief: (§4)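 Cells (HEK-293, HUVEC, MCF-7) exposed to test compounds at 10 μM for 24 h; cytotoxicity read in triplicate with a luminescence kit measuring intracellular ATP levels.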

HEK293 [12] = assay: Cytotoxicity against HEK293 cells at 10 uM incubated for 24 to 48 hrs by Celltiter-Glo assay relative to control; type: cell-based; settings: human, hek293, 10 µM, time 24-48 hrs; method in brief: as §4
MCF7 [13] = assay: Cytotoxicity against human MCF7 cells at 10 uM incubated for 24 to 48 hrs by Celltiter-Glo assay relative to control; type: cell-based; settings: mcf7, 10 µM, time 24-48 hrs; method in brief: as §4
HUVEC [14] = assay: Cytotoxicity against HUVEC cells incubated for 24 to 48 hrs by Celltiter-Glo assay; type: cell-based, Homo sapiens; settings: huvec
HEK293 [15] = assay: Cytotoxicity against HEK293 cells incubated for 24 to 48 hrs by Celltiter-Glo assay; type: cell-based, Homo sapiens
MCF7 [16] = assay: Cytotoxicity against human MCF7 cells incubated for 24 to 48 hrs by Celltiter-Glo assay; type: cell-based
hERG = hERG (Homo sapiens, UniProt Q12809); assay: Inhibition of human ERG at 10 uM incubated for 2 hrs by fluorescence polarization assay relative to control
hERG, sequence (Q12809 whole entry): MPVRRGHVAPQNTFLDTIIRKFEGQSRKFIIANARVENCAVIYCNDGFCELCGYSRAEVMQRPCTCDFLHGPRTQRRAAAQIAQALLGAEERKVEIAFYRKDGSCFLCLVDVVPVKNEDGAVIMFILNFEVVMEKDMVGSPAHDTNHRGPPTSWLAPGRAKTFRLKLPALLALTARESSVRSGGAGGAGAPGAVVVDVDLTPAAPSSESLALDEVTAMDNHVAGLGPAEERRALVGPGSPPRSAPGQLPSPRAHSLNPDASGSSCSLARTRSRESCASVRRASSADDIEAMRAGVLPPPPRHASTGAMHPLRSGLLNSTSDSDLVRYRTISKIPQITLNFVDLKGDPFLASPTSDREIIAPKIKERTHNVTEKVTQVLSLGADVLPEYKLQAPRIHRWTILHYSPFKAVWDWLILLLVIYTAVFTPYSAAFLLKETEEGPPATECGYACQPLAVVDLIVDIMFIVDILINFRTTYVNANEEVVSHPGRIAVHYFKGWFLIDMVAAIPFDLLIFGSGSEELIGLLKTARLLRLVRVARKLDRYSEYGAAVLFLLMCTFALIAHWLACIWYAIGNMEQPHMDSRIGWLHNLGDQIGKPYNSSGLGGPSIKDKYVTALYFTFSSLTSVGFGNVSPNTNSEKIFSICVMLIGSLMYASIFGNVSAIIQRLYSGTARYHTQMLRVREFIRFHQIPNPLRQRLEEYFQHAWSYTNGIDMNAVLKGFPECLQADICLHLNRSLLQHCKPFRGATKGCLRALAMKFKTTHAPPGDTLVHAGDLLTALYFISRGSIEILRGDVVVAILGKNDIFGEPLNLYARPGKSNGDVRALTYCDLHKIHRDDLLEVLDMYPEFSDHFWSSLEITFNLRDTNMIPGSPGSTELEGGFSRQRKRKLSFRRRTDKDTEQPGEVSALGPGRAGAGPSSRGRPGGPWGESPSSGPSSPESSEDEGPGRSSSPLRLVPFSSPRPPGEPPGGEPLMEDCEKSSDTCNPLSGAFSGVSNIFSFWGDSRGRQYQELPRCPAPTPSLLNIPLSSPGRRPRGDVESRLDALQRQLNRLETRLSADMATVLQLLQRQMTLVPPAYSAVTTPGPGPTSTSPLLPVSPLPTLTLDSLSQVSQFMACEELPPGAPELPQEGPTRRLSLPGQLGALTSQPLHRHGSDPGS
Method in brief: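 hERG binding was measured by fluorescence polarization, using a homogenized membrane preparation containing hERG plus a fluorescent tracer. A drop in FP signal from tracer displacement was read as inhibition. Compounds were tested at 10 μM.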

[17] = target: ATP-dependent translocase ABCB1 (Homo sapiens, UniProt P08183); assay: Modulation of P-gp-mediated Rhodamine-123 efflux in human Caco-2 cells assessed as Rhodamine-123 accumulation at 10 uM pretreated for 30 mins in presence or absence of Zos followed by Rho-123 addition and measured after 90 mins by fluorescence spectroscopy; type: cell-based; settings: caco-2, 2 h, time 120 min
ATP-dependent translocase ABCB1, sequence (P08183 whole entry): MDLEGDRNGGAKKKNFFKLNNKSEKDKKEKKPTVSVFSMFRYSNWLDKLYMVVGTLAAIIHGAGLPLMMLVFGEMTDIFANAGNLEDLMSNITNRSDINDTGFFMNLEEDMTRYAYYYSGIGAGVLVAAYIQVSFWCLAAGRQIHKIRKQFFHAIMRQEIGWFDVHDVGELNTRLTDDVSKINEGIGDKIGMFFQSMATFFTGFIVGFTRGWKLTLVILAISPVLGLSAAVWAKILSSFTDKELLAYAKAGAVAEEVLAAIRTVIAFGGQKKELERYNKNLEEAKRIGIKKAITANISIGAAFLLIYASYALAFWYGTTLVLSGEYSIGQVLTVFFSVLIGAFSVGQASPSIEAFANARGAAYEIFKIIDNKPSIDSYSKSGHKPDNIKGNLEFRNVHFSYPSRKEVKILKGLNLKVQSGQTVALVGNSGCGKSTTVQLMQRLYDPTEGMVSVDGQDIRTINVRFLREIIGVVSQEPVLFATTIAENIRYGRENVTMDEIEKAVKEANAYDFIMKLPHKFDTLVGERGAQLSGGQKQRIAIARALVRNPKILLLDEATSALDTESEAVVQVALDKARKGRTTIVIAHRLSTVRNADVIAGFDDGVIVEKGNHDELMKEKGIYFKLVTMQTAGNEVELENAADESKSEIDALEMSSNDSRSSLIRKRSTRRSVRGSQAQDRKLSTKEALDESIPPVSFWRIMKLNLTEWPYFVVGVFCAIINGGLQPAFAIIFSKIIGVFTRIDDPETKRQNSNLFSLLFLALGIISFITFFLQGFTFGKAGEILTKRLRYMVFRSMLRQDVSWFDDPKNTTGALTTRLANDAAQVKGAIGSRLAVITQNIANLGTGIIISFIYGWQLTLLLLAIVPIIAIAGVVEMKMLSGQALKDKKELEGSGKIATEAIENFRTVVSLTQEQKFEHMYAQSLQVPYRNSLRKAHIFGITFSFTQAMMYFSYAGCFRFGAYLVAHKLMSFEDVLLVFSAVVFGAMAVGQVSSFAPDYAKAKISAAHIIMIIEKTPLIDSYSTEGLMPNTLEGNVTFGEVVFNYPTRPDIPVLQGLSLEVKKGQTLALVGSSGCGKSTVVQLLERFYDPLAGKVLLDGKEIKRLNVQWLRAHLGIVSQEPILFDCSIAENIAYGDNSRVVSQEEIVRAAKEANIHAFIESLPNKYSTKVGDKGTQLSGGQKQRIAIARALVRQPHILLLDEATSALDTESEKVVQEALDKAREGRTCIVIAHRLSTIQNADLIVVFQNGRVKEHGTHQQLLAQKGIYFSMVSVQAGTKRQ
Method in brief: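 Caco-2 cells were exposed to compounds at 10 μM during incubation with the P-gp substrate rhodamine 123 (5 μM). Zosuquidar served as the specific P-gp inhibitor. Cellular rhodamine 123 was read by fluorescence spectroscopy. Mean ± SEM of at least three independent experiments in triplicate.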

SH-SY5Y [18] = assay: Protection against iron(III)-induced damage in human SH-SY5Y cells assessed as increase in lysosomal activity at 1 to 10 uM pretreated for 30 mins followed by iron(III) treatment at 1000 uM after 24 hrs by NR uptake assay; type: functional, cell-based; settings: dose 1-10 µM, time 24.5 hrs
Method in brief: (§5)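 Differentiated SH-SY5Y cells were pretreated with compounds at 1 or 10 μM for 30 min, then exposed to iron(III) at 1000 or 1500 μM for 24 h. Viability was read by neutral red uptake. Mean ± SD of three independent experiments, two-way ANOVA.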

SH-SY5Y [19] = assay: Protection against iron(III)-induced damage in human SH-SY5Y cells assessed as increase in lysosomal activity at 1 to 10 uM pretreated for 30 mins followed by iron(III) treatment at 1500 uM after 24 hrs by NR uptake assay; type: functional, cell-based; settings: dose 1-10 µM, time 24.5 hrs; method in brief: as §5

Compound: Cn1c(=O)c(C(=O)Nc2cccc(Cl)c2)cc2ccccc21
solubility [1]: Insoluble

Compound: C[C@H](NCc1ccc(OCc2cccc(F)c2)cc1)C(N)=O [SAFINAMIDE]
inhibition at 0.5 h, 10 µM (MAO-A): 30.5%
TDI [2]: Active

Compound: Cc1ccc(NC(=O)C2COc3ccccc3C2)cc1C (stereo not given)
pIC50 [3]: 5.75
inhibition at 0.5 h, 10 µM (MAO-A): 19.6%
Ratio IC50 (Homo sapiens): > 5.62

Compound: O=C(Nc1cccc(Cl)c1)C1COc2ccccc2C1 (stereo not given)
pIC50 [3]: 6.02
inhibition at 0.5 h, 10 µM (MAO-A): 10.9%
Ratio IC50 (Homo sapiens): > 10.4

Compound: O=C(Nc1cccc(Cl)c1)c1cc2ccccc2[nH]c1=O
inhibition at 0.5 h, 10 µM (MAO-A): 2.65%
inhibition at 10 µM [8]: 8.9%

Compound: Cc1ccc(NC(=O)C2=Cc3ccccc3OC2)cc1C
pIC50 [9]: 4.86
pIC50 [3]: 7.34
Ratio IC50 (Homo sapiens): 300
Activity (SH-SY5Y [6]): Non-Toxic
Activity (Caco-2 [10]): Non-Toxic

Compound: O=C(Nc1cccc(Cl)c1)c1coc2ccccc2c1=O
Activity (SH-SY5Y [4]): < 85%
Activity (SH-SY5Y [6]): Non-Toxic
Activity (Caco-2 [10]): Non-Toxic
Activity (HUVEC [11]): < 10%
Activity (HEK293 [12]): < 10%
Activity (MCF7 [13]): < 10%
IC50 (HUVEC [14]): Not Active
IC50 (HEK293 [15]): Not Active
IC50 (MCF7 [16]): Not Active
inhibition at 2 h, 10 µM (hERG): < 10%
Activity [17]: Not Active
Activity (SH-SY5Y [18]): inactive
Activity (SH-SY5Y [19]): inactive

Now from value to compound, other results behind:

pIC50 [3]: 7.99
inhibition at 0.5 h, 10 µM (MAO-A): 13.5%
Compound: O=C(Nc1cccc(Cl)c1)c1cc2ccccc2oc1=O
Ratio IC50 (Homo sapiens): > 985
Activity (SH-SY5Y [4]): 71.8%
Activity (SH-SY5Y [5]): 79.5%
Activity (SH-SY5Y [6]): Non-Toxic
Activity (Caco-2 [7]): 93.5%

inhibition at 0.5 h, 10 µM (MAO-A): 7.65%
inhibition at 10 µM [8]: 21%
Compound: Cc1ccc(NC(=O)c2cc3ccccc3n(C)c2=O)cc1C

solubility [1]: Insoluble
Compound: Cn1c(=O)c(C(=O)Nc2ccc(Cl)c(Cl)c2)cc2ccccc21

solubility [1]: Insoluble
Compound: COc1ccc(NC(=O)c2cc3ccccc3oc2=O)cc1OC
